In paper PMC7679043 (Molecular imaging and biology, 2020):
“Also recorded” adds a separate entry of the source. Read-outs that look alike come from different tables or passages of the source.

Assays:
S1PR1 [1] = conditions: read-out: IC50, nM S1PR1; binding affinity reported previously; cited from earlier work
S1PR2-5 = conditions: read-out: IC50, nM S1PR2-5; binding affinity reported previously; cited from earlier work
[2] = HPLC radiometabolite analysis of rat plasma and brain; assay type: in vivo; conditions: for level of the lipophilic radiometabolite / level of the polar radiometabolite / percentage of the parent compound: rat plasma
Method in brief: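 Adult male Sprague Dawley rats were given ~37 MBq tracer i.v. At set times post-injection they were killed by terminal exsanguination under surgical-plane anesthesia. Heparinized left-ventricle blood was spun to plasma, solvent-deproteinated and re-centrifuged. Whole brain was homogenized in cold PBS, then solvent-extracted, deproteinated and centrifuged. Supernatants ran on C18 HPLC with acetonitrile/0.1 M ammonium formate pH 4.5 (70/30) at 0.76 mL/min. Radioactive peaks were expressed as percentages.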

S1PR1 [3] = target: S1PR1 (Rattus norvegicus, UniProt P48303); assay type: in vivo; conditions: for Average uptake: 10–60 min post injection; for 2TCM VT: image-derived input function
Method in brief: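 EAE and sham rats (n=3–4 per group per tracer) were held under 1.5–2% isoflurane/oxygen, centered on T13. After CT, each received a 15–22 MBq i.v. bolus, followed by 60-min dynamic list-mode PET. Lumbar spinal cord and bilateral carotid ROIs on co-registered PET/CT gave %ID/g TACs. Mean 10–60 min uptake and 2TCM VT (carotid image-derived input) were compared by two-tailed t-test (P<0.05).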

[4] = rat brain homogenate, 5 min p.i.
[5] = rat brain homogenate, 15 min p.i.
[6] = rat brain homogenate, 40 min p.i.
[7] = rat brain homogenate, 60 min p.i.

Chain of S1PR1 (Rattus norvegicus, UniProt P48303) (P48303 whole entry): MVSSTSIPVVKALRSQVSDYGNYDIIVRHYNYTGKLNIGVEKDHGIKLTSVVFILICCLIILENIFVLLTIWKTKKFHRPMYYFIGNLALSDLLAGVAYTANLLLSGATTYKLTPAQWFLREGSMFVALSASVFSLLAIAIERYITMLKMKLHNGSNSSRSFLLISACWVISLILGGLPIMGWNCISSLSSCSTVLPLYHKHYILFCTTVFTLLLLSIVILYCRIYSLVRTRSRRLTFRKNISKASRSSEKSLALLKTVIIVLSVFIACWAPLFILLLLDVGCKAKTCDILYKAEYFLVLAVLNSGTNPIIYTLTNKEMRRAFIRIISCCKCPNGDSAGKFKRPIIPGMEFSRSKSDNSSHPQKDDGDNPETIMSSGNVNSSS

OCCOCc1ccc(-c2noc(-c3ccc(OCCF)c(C(F)(F)F)c3)n2)cc1 [TZ4877]
IC50 (S1PR1 [1]): 14.01 ± 0.04 nM | IC50 (S1PR2-5): > 1000 nM

OCCOCc1ccc(-c2noc(-c3ccc(OCC[18F])c(C(F)(F)F)c3)n2)cc1 [TZ4877]
hydrophilic radiometabolite [2, 4]: 6% | parent tracer percentage [2, 4]: 78% | hydrophilic radiometabolite [2, 5]: 2% | parent tracer percentage [2, 5]: 89% | hydrophilic radiometabolite [2, 6]: 10% | parent tracer percentage [2, 6]: 65% | hydrophilic radiometabolite [2, 7]: 14% | parent tracer percentage [2, 7]: 68% | lipophilic radiometabolite in brain ([2]; rat brain homogenate, listed as 18F-TZ4877): No lipophilic radioactive peak was detected; also recorded: not detected | level of the lipophilic radiometabolite ([2]; 5 min p.i.): 14% | level of the polar radiometabolite ([2]; 5 min p.i.): 7% | percentage of the parent compound ([2]; 5 min p.i.): 75% | level of the lipophilic radiometabolite ([2]; 15 min p.i.): 21% | level of the polar radiometabolite ([2]; 15 min p.i.): 6% | percentage of the parent compound ([2]; 15 min p.i.): 68% | level of the lipophilic radiometabolite ([2]; 40 min p.i.): 26% | level of the polar radiometabolite ([2]; 40 min p.i.): 5% | percentage of the parent compound ([2]; 40 min p.i.): 66% | level of the lipophilic radiometabolite ([2]; 60 min p.i.): 41% | level of the polar radiometabolite ([2]; 60 min p.i.): 5% | percentage of the parent compound ([2]; 60 min p.i.): 51% | Average uptake (S1PR1 [3]; EAE rat lumbar spinal cord): 1.42 ± 0.14 %ID/g | 2TCM VT (S1PR1 [3]; EAE rat lumbar spinal cord): 2.18 ± 0.20 mL/cc | 2TCM VT Increase, % (S1PR1 [3]; EAE vs sham): 21.11% | Average uptake Increase, % (S1PR1 [3]; EAE vs sham rat lumbar spinal cord, listed as 18F-TZ4877): 29.09% | bone uptake/defluorination (S1PR1 [3]; PET images without CT co-registration, rat): no obvious bone uptake/defluorination | initial tracer uptake at 20 min (S1PR1 [3]; rat spinal cord, 20 min): ~ 1.5 %ID/g | tracer uptake / retention at 60 min (S1PR1 [3]; rat spinal cord, 60 min): > 1.0 %ID/g | Average uptake (S1PR1 [3]; sham rat lumbar spinal cord, listed as 18F-TZ4877): 1.10 ± 0.06 %ID/g | 2TCM VT (S1PR1 [3]; sham rat lumbar spinal cord): 1.80 ± 0.20 mL/cc
